The subject of one data set is L1210. The experiment in a line: Antitumor activity against mouse L1210 cells allografted in DBA/2 mouse at 25 to 200 mg/kg. In kind it is functional, organism-based.
The test system of data set [1] is P388. The experiment in a line: Antitumor activity against mouse P388 cells allografted in DBA/2 mouse assessed as disease cure at 365 mg/kg/day, ip for 9 days compound administered through water+alcohol vehicle measured after 30 days. In kind it is functional, organism-based. The procedure, abridged: (§1)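 P388 lymphocytic leukemia in DBA/2 mice; one intraperitoneal injection per day for 9 days. […] Injection vehicles were water + alcohol, saline + Tween 80, or aqueous 0.5% citric acid. Some tests were duplicated, and 30-day cures were recorded.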

In data set [2] the test system is Mus musculus. The experiment in a line: Toxicity in DBA/2 mouse allografted with mouse P388 cells assessed as change in body weight at 4 mg/kg/day, ip for 9 days compound administered through saline vehicle. In kind it is organism-based. Details: route intraperitoneal. The following applies: in vivo, 216 h.
For data set [3], the system named is Mus musculus. The data set is described as follows: Toxicity in DBA/2 mouse allografted with mouse P388 cells assessed as change in body weight at 9 mg/kg/day, ip for 9 days compound administered through water+alcohol vehicle. Details: route intraperitoneal. In kind it is organism-based. To be noted: in vivo, 216 h.
Data set [4] has as its system P388. The data set is described as follows: Antitumor activity against mouse P388 cells allografted in DBA/2 mouse assessed as host survival at 4 mg/kg/day, ip for 9 days compound administered through saline vehicle relative to control. In kind it is functional. To be noted: route intraperitoneal. The procedure, abridged:
(§2)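 P388 lymphocytic leukemia in DBA/2 mice. Dosing was one intraperitoneal injection per day for 9 days in the vehicle stated. […] Duplicate tests were run for some doses.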

The test system of data set [5] is P388. The experiment in a line: Antitumor activity against mouse P388 cells allografted in DBA/2 mouse assessed as host survival at 9 mg/kg/day, ip for 9 days compound administered through water+alcohol vehicle relative to control. In kind it is functional. To be noted: route intraperitoneal. The procedure, abridged:
as §2

The subject of data set [6] is Mus musculus. The experiment in a line: Toxicity in DBA/2 mouse allografted with mouse P388 cells assessed as change in body weight at 160 mg/kg/day, ip for 9 days compound administered through water+alcohol vehicle. In kind it is organism-based. Details: route intraperitoneal. The following applies: in vivo, 216 h. The essentials:
(§3)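 DBA/2 mice bearing P388 lymphocytic leukemia received one intraperitoneal injection per day for 9 days, given in the vehicle named for each test (water/alcohol-based, saline or saline + Tween 80). Toxicity was noted during dosing alongside survival scoring (T/C, treated versus control mean survival time).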

Data set [7] relates to Mus musculus. The experiment in a line: Toxicity in DBA/2 mouse allografted with mouse P388 cells assessed as change in body weight at 80 mg/kg/day, ip for 9 days compound administered through water+alcohol vehicle. In kind it is organism-based. Set-up: route intraperitoneal. The following applies: in vivo, 216 h. The procedure, abridged:
as §3

The test system of data set [8] is Mus musculus. The data set is described as follows: Toxicity in DBA/2 mouse allografted with mouse P388 cells assessed as change in body weight at 40 mg/kg/day, ip for 9 days compound administered through water+alcohol vehicle. In kind it is organism-based. Set-up: route intraperitoneal. The following applies: in vivo, 216 h. The procedure, abridged:
as §3

For data set [9], the system named is Mus musculus. The data set is described as follows: Toxicity in DBA/2 mouse allografted with mouse P388 cells assessed as change in body weight at 320 mg/kg/day, ip for 9 days compound administered through water+alcohol vehicle. In kind it is organism-based. Details: route intraperitoneal. The following applies: in vivo, 216 h. The procedure, abridged: as §3

The subject of data set [10] is Mus musculus. The experiment in a line: Toxicity in DBA/2 mouse allografted with mouse P388 cells assessed as change in body weight at 8.8 mg/kg/day, ip for 9 days compound administered through water+alcohol vehicle. In kind it is organism-based. Set-up: route intraperitoneal. To be noted: in vivo, 216 h. The essentials: as §3
The subject of data set [11] is P388. The experiment in a line: Antitumor activity against mouse P388 cells allografted in DBA/2 mouse assessed as host survival at 20 mg/kg/day, ip for 9 days compound administered through 0.5% citric acid vehicle. In kind it is functional, organism-based. The procedure, abridged:
as §1

For data set [12], the system named is P388. The experiment in a line: Antitumor activity against mouse P388 cells allografted in DBA/2 mouse assessed as host survival at 20 mg/kg/day, ip for 9 days compound administered through water+alcohol vehicle relative to control. In kind it is functional. The following applies: route intraperitoneal. The essentials: as §2
Data set [13] relates to P388. The experiment in a line: Antitumor activity against mouse P388 cells allografted in DBA/2 mouse assessed as host survival at 13 mg/kg/day, ip for 9 days compound administered through water+alcohol vehicle relative to control. The following applies: route intraperitoneal. In kind it is functional. The essentials:
as §2

Data set [14] deals with P388. The data set is described as follows: Antitumor activity against mouse P388 cells allografted in DBA/2 mouse assessed as host survival at 160 mg/kg/day, ip for 9 days compound administered through water+alcohol vehicle relative to control. The following applies: route intraperitoneal. In kind it is functional. The essentials: as §2
In data set [15] the test system is P388. The data set is described as follows: Antitumor activity against mouse P388 cells allografted in DBA/2 mouse assessed as host survival at 80 mg/kg/day, ip for 9 days compound administered through water+alcohol vehicle relative to control. In kind it is functional. The following applies: route intraperitoneal. The procedure, abridged:
as §2

Data set [16] relates to P388. The data set is described as follows: Antitumor activity against mouse P388 cells allografted in DBA/2 mouse assessed as host survival at 40 mg/kg/day, ip for 9 days compound administered through water+alcohol vehicle relative to control. In kind it is functional. To be noted: route intraperitoneal. The essentials: as §2
Data set [17] relates to P388. The experiment in a line: Antitumor activity against mouse P388 cells allografted in DBA/2 mouse assessed as host survival at 320 mg/kg/day, ip for 9 days compound administered through water+alcohol vehicle relative to control. To be noted: route intraperitoneal. In kind it is functional. The essentials: as §2
Data set [18] has as its system P388. The data set is described as follows: Antitumor activity against mouse P388 cells allografted in DBA/2 mouse assessed as host survival at 8.8 mg/kg/day, ip for 9 days compound administered through water+alcohol vehicle relative to control. In kind it is functional. The following applies: route intraperitoneal. The essentials:
as §2

In data set [19] the test system is Mus musculus. The experiment in a line: Toxicity in DBA/2 mouse allografted with mouse P388 cells assessed as change in body weight at 20 mg/kg/day, ip for 9 days compound administered through water+alcohol vehicle. The following applies: in vivo, 216 h. In kind it is organism-based. Details: route intraperitoneal. The essentials:
as §3

Data set [20] concerns Mus musculus. The data set is described as follows: Toxicity in DBA/2 mouse allografted with mouse P388 cells assessed as change in body weight at 13 mg/kg/day, ip for 9 days compound administered through water+alcohol vehicle. In kind it is organism-based. Set-up: route intraperitoneal. To be noted: in vivo, 216 h. The essentials: as §3
Data set [21] deals with P388. The experiment in a line: Antitumor activity against mouse P388 cells allografted in ip dosed DBA/2 mouse administered for 9 days. In kind it is functional, organism-based. The essentials: as §1
Data set [22] deals with Mus musculus. The data set is described as follows: Toxicity in DBA/2 mouse allografted with mouse P388 cells assessed as change in body weight at 20 mg/kg/day, ip for 9 days compound administered through water+acetone vehicle. In kind it is organism-based. Details: route intraperitoneal. The following applies: in vivo, 216 h. The procedure, abridged:
as §3

For data set [23], the system named is P388. The experiment in a line: Antitumor activity against mouse P388 cells allografted in DBA/2 mouse assessed as host survival at 20 mg/kg/day, ip for 9 days compound administered through water+acetone vehicle relative to control. In kind it is functional. To be noted: route intraperitoneal. The essentials: as §2

Calls of active or inactive are those of the source. The calls are words filed in the database; no cut-off is given here.

A word on the T/C: it is the ratio of treated to control.

For `C=C(CC(=O)OC)C(=O)O[C@@H]1C(OC)=C[C@]23CCCN2CCc2cc4c(cc2[C@H]13)OCO4`, the result in the data set on L1210 was inactive. For the same compound, the outcome in the data set on P388 [1] was Active.

Regarding `COC(=O)C[C@@](O)(CCC(C)C)C(=O)O[C@@H]1C(OC)=C[C@]23CCCN2CCc2cc4c(cc2[C@H]13)OCO4`, the Activity with Mus musculus [2] is 0.5 g; with Mus musculus [3] it was -2.2 g. The values for the T/C in the data set on P388 [4] and with P388 [5] were 150% and 131%, respectively.

On to `COC1=C[C@]23CCCN2CCc2cc4c(cc2[C@@H]3[C@@H]1OC(=O)OCC(Cl)(Cl)Cl)OCO4`, for which the Activity in the data set on Mus musculus [6] is on record as -0.9 g; in the data set on Mus musculus [7], -1.3 g; with Mus musculus [8] it was -0.4 g; with Mus musculus [9], -1 g; in the data set with Mus musculus [10] it was -0.3 g; in the data set with Mus musculus [19] it was -2.7 g. Besides, the Activity with Mus musculus [20] is -0.5 g. The result in the data set with P388 [11] was inactive. In addition, the T/C is 128% in the data set on P388 [12]; 138% with P388 [13]; 155% with P388 [14]; 160% in the data set on P388 [15]; 140% in the data set on P388 [16]; 172% in the data set on P388 [17]. For the same compound, in the data set with P388 [18], the T/C came out at 170%.

Turning to `COC1=C[C@]23CCCN2CCc2cc4c(cc2[C@@H]3[C@@H]1OC(=O)OCc1ccccc1)OCO4`, in the data set with P388 [21], the outcome was inactive.

As for `COC(=O)/C=C/C=C/C(=O)O[C@@H]1C(OC)=C[C@]23CCCN2CCc2cc4c(cc2[C@H]13)OCO4`, the outcome in the data set on P388 [21] was inactive.

On to `COC(=O)/C(=C/C(=O)O[C@@H]1C(OC)=C[C@]23CCCN2CCc2cc4c(cc2[C@H]13)OCO4)CCC(C)C`, for which the Activity in the data set with Mus musculus [22] came to 0.9 g. In the data set with P388 [23], the T/C is on record as 131%.

For the compound `C/C=C/C=C/C(=O)O[C@@H]1C(OC)=C[C@]23CCCN2CCc2cc4c(cc2[C@H]13)OCO4`, the Activity is reported as 0.9 g in the data set with Mus musculus [7], -1.8 g in the data set on Mus musculus [8] and 0.9 g in the data set with Mus musculus [19]. Further, the results for the T/C in the data set with P388 [12], in the data set on P388 [15] and with P388 [16] were 130%, 150% and 125%, respectively.

The values above are taken from ChEMBL document CHEMBL3244241, “Synthesis of cephalotaxine esters and correlation of their structures with antitumor activity” (J Med Chem, 1977).
